DDE Tn7 FP inh – DD(E)-Tn7 binding inhibition, primary FP screen; P02675; FP displacement of FITC-Tn7 peptide from fibrin DD(E); 0% = median of compound wells per plate; inhibition, % at 8.3 µM; 0.13% of 370,000 active; AID 720508;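 active means inhibition above the mean of compounds falling within the control limits plus 3 SD of them, cut at about 14% in these data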;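 further: 0% = plate median of compound wells and 100% = 10 µM Aha-Tn7 peptide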
Target sequence (P02675 whole entry, looked up): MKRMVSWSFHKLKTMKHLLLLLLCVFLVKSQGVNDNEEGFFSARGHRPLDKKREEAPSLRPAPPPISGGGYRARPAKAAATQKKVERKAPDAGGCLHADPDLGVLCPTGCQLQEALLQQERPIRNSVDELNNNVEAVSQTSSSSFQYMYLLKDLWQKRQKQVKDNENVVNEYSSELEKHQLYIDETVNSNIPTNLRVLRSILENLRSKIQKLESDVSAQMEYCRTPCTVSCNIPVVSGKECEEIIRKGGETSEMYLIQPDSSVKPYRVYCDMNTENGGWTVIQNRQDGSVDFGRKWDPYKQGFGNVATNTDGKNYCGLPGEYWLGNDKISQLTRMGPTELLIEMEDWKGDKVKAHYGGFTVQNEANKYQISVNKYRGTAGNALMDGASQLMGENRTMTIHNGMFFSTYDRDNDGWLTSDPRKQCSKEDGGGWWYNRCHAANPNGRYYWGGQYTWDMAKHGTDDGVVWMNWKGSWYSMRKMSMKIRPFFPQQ
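Measure: % inhibition scaled between sample-field median and high-control FP; Test system: human fibrin DD(E); Quantity: 2 µM final DD(E) protein; Doses: one dose, 8.3 µM nominal; Schedule: compound with protein 10 min, then 3 h after probe, room temperature; Detection: fluorescence polarization; Medium: Tris buffer with calcium and detergent, pH 7.8.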
RTF Ca sens act – cardiac RTF calcium sensitization; P19429+P45379; IANBD-labeled TnC RTF fluorescence at EC20 calcium; 0% EC20 calcium, 100% full calcium; activation, % at 7.2 µM; 0.24% of 340,000 active; AID 493008;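 active means activation above the mean over all tested compounds plus 3 SD, cut at about 30% in these data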;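 further: rise in fluorescence read as greater calcium sensitivity of cardiac thin filaments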
CRFR2-BP antag – blocks CRF-induced signaling of the CRF-BP/CRF-R2 complex | HEK293 CRF-R2/CRF-BP, CRF-induced calcium fluorescence | inhibition, % at 11.8 µM | 0.59% of 350,000 active;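 active means inhibition of the ligand-induced calcium signal above about 50% at the single tested concentration, limit read from the data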
Cardiac RTF inh – cardiac RTF calcium desensitization. inhibition, % at 7.15 µM. AID 493244. 0.12% of 340,000 active. P19429+P45379. IANBD-labeled cardiac RTF, Ca2+ fluorescence;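 active means inhibition above the mean inhibition of all tested compounds plus 3 SD, cut at about 17% in these data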;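 further: assay run at fixed EC70 calcium of 1.6 mM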
CRFR2-BP ag – CRF-BP/CRF-R2 complex agonism; HEK293 CRF-R2/CRF-BP, calcium dye fluorescence (FLIPR); percent of saturating CRF peptide response; activation, % at 13.2 µM; 0.46% of 350,000 active;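 active means activation of at least 50%, plus an integration ratio under a set limit after plate pattern correction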;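 further: plate controls were neutral control wells without compound for no effect and CRF at EC100 for full effect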
Tn6 DDE FP – disrupts Tn6 cyclic peptide binding to fibrin D-Dimer-E complex. P02675. inhibition, % at 8.3 µM. Fibrin DD(E) TRITC-Tn6 fluorescence polarization displacement. 0.21% of 370,000 active;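 active means inhibition above a per-campaign cutoff: mean of compounds within control limits plus 3 SD, cut at about 15% in these data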;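 further: 0% = median of all compound wells on the plate and 100% = blocking peptide control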
DDE Tn7 confirm – confirmation of inhibitors of Tn7 binding to human fibrin DD(E); shares compounds with DDE Tn7 FP inh; FP displacement of TRITC-Tn7 peptide from DD(E); 0% set at plate's compound-well median; inhibition, % at 8.3 µM; 5% of 460 active; AID 720628;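 active means inhibition above the campaign cutoff, the mean of compounds within control limits plus 3 SD, cut at about 14% in these data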;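 further: 100% = median FP of high control wells holding Aha-Tn7 inhibitor peptide; displacers lower polarization since freed probe rises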
DDE Tn7 FP ctr – counter-screen for inhibitors of Tn7 peptide binding to fibrin DD(E); shares compounds with DDE Tn7 FP inh; TRITC-Tn7 probe displacement, fluorescence polarization; inhibition, % at 8.3 µM; 3% of 460 active;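 active means inhibition above the cutoff, the mean of compounds lying between the control bounds plus 3 SD of those compounds, cut at about 17% in these data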;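 further: 0% = median of compound sample wells and 100% = excess unlabeled Aha-Tn7 peptide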
Starred values were filed as active, the others as inactive. Most compounds without a hit are left out; they make up all but 1.4% or so of the library.

For CCC1(C)NC(=O)N(CC(=O)N2N=C(c3ccccc3)CC2c2ccc(OC)cc2)C1=O (stereo not given) the results were DDE Tn7 FP inh 17*, RTF Ca sens act 0, CRFR2-BP antag -34, Cardiac RTF inh -4, CRFR2-BP ag -1, Tn6 DDE FP 3, DDE Tn7 confirm -4 and DDE Tn7 FP ctr -9.
For COCCN1CCCC(CNCc2cn(C)nc2-c2ccc(Oc3ccccc3)cc2)C1 (stereo not given) the results were DDE Tn7 FP inh 15*, RTF Ca sens act 2, CRFR2-BP antag 2, Cardiac RTF inh -5, CRFR2-BP ag 3, Tn6 DDE FP 2, DDE Tn7 confirm -3 and DDE Tn7 FP ctr -6.
For Cc1cccc(NC(=O)CSc2nnnn2-c2ccc3c(c2)OCCO3)n1 the results were DDE Tn7 FP inh 15*, RTF Ca sens act -3, CRFR2-BP antag 2, Cardiac RTF inh -5, CRFR2-BP ag 0, Tn6 DDE FP -6, DDE Tn7 confirm 1 and DDE Tn7 FP ctr 1.
O=C(Nc1nccs1)C1(C(=O)C2CC2)CC(c2ccccn2)=NO1 (stereo not given) was read as DDE Tn7 FP inh 4 and Tn6 DDE FP 5.
C=CCOc1ccc(/C=C/C(=O)OCC(=O)NCCCc2ccccc2)cc1 was read as DDE Tn7 FP inh 14*, RTF Ca sens act 4, CRFR2-BP antag 6, Cardiac RTF inh -15, CRFR2-BP ag 0, Tn6 DDE FP -7, DDE Tn7 confirm 1 and DDE Tn7 FP ctr 0.
O=C(N/N=C/c1sc(=O)[nH]c1-[n+]1ccc2ccccc2c1)c1ccccc1[O-] was read as DDE Tn7 FP inh 20*, RTF Ca sens act 0, CRFR2-BP antag 10, Cardiac RTF inh -106, CRFR2-BP ag -2, Tn6 DDE FP -5, DDE Tn7 confirm 4 and DDE Tn7 FP ctr 2.
For Cc1ccc(N=Cc2ccccc2O)cc1Cl the results were DDE Tn7 FP inh 15*, RTF Ca sens act 4, CRFR2-BP antag 9, Cardiac RTF inh 1, CRFR2-BP ag -3, Tn6 DDE FP 6, DDE Tn7 confirm 4 and DDE Tn7 FP ctr 3.
Screening COc1cccc(/C=C2\SC(=S)N(C(C(=O)O)c3ccccc3)C2=O)c1OC (stereo not given) returned DDE Tn7 FP inh 2, RTF Ca sens act -2, CRFR2-BP antag 12, Cardiac RTF inh 5, CRFR2-BP ag 0 and Tn6 DDE FP -3.
For COC(=O)C(C(C)C)N(Cc1cc(OC)cc(OC)c1)S(=O)(=O)CCl (stereo not given) the results were DDE Tn7 FP inh 15*, RTF Ca sens act -6, CRFR2-BP antag -10, Cardiac RTF inh -7, CRFR2-BP ag -7, Tn6 DDE FP 1, DDE Tn7 confirm 0 and DDE Tn7 FP ctr -4.
Cc1cc(C)nc(/N=C(\N)Nc2ccc(S(=O)(=O)O)cc2)n1 was read as DDE Tn7 FP inh 7, CRFR2-BP antag 1, CRFR2-BP ag -1 and Tn6 DDE FP 3.
Screening O=C(N[C@H]1CC1c1ccccc1)c1ccc([N+](=O)[O-])cc1 (stereo not given in full) returned DDE Tn7 FP inh 2, RTF Ca sens act 12, CRFR2-BP antag 24, Cardiac RTF inh -5, CRFR2-BP ag -4 and Tn6 DDE FP 3.
For COc1ccc(/C=N\NC(=O)C2C(=O)NCC2c2ccccc2)cc1O (stereo not given) the results were DDE Tn7 FP inh -7, RTF Ca sens act -1, CRFR2-BP antag -13, Cardiac RTF inh -5, CRFR2-BP ag 4 and Tn6 DDE FP -2.
`COC(=O)C1CSC(C(=O)OC)N1C(=O)Nc1ccc(Cl)c(Cl)c1` (stereo not given) gave DDE Tn7 FP inh 15*, RTF Ca sens act -2, CRFR2-BP antag 7, Cardiac RTF inh -6, CRFR2-BP ag 0, Tn6 DDE FP 4, DDE Tn7 confirm 1 and DDE Tn7 FP ctr -2.
CC1(C)CC(=O)C2=C(C1)Nc1ccccc1S2 was read as DDE Tn7 FP inh -6, RTF Ca sens act 4, CRFR2-BP antag 6, Cardiac RTF inh -12, CRFR2-BP ag 2 and Tn6 DDE FP 3.
For C#CCCN([C@@H](CC(C)C)C(=O)OC)S(=O)(=O)c1ccccc1Br the results were DDE Tn7 FP inh 5 and Tn6 DDE FP -11.
O=S(=O)(c1ccc(SCc2ccc(Br)cc2)nc1)N1CCCCC1 was read as DDE Tn7 FP inh 14*, RTF Ca sens act -1, CRFR2-BP antag 4, Cardiac RTF inh 2, CRFR2-BP ag 2, Tn6 DDE FP 3, DDE Tn7 confirm -5 and DDE Tn7 FP ctr -10.
`Cc1cc(=O)n(Cc2ccco2)c(=S)[nH]1` gave DDE Tn7 FP inh 16*, CRFR2-BP antag 9, CRFR2-BP ag -4, Tn6 DDE FP 5, DDE Tn7 confirm -2 and DDE Tn7 FP ctr -8.
COc1ccc(NS(=O)(=O)c2ccc3c(c2)NC(=O)C(C)S3)cc1 (stereo not given) was read as DDE Tn7 FP inh 14*, RTF Ca sens act -2, CRFR2-BP antag -15, Cardiac RTF inh -9, CRFR2-BP ag 7, Tn6 DDE FP -9, DDE Tn7 confirm -2 and DDE Tn7 FP ctr -7.
For CC(=O)c1nc(N2C(=O)CC(Cc3cccc(C)c3)C2=O)sc1C (stereo not given) the results were DDE Tn7 FP inh 16*, RTF Ca sens act 3, CRFR2-BP antag -40, Cardiac RTF inh -3, CRFR2-BP ag 0, Tn6 DDE FP -6, DDE Tn7 confirm 2 and DDE Tn7 FP ctr 2.
Screening CCn1c(=S)[nH]c2cc(Cl)ccc21 returned DDE Tn7 FP inh 1, RTF Ca sens act -3, CRFR2-BP antag 9, Cardiac RTF inh 2, CRFR2-BP ag -4 and Tn6 DDE FP -1.
CCN1CCN(S(=O)(=O)c2ccc(C(=O)Nc3sc4c(c3C(N)=O)CCN(CC)C4)cc2)CC1 was read as DDE Tn7 FP inh -1, RTF Ca sens act 2, CRFR2-BP antag -24, Cardiac RTF inh -8, CRFR2-BP ag 13 and Tn6 DDE FP -13.
For O=C(CCS(=O)(=O)c1ccccc1)Nc1ccc(F)cc1F the results were DDE Tn7 FP inh 0 and Tn6 DDE FP 8.
For COc1ccc(CCNC(=O)CC2SC(=NCc3ccccc3)NC2=O)cc1 (stereo not given) the results were DDE Tn7 FP inh 15*, RTF Ca sens act -5, CRFR2-BP antag -2, Cardiac RTF inh -2, CRFR2-BP ag 1, Tn6 DDE FP 1, DDE Tn7 confirm -2 and DDE Tn7 FP ctr -6.

Bioassay records (PubChem)
